Measurements published in ChEMBL document CHEMBL1152647, “Hybrid pharmacophore design and synthesis of isatin-benzothiazole analogs for their anti-breast cancer activity” (Bioorg Med Chem, 2009).
Calls of active or inactive are those of the source. No cut-off for these calls is given here.

How the values were obtained:
MDA-MB-231 [1] = test: Cytotoxicity against human MDA-MB-231 cells after 48 hrs by SRB assay; type: functional; conditions: MDA-MB-231, 48 h
Procedure, shortened: (§1)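 Cancer lines grown in RPMI 1640 with 10% FBS and 2 mM L-glutamine; 184B5 and MCF10A grown in supplemented mammary epithelial basal medium. 5000–10,000 cells/well seeded, 24 h at 37 °C and 5% CO₂. Seven serially diluted concentrations added, final DMSO ≤0.1%, 48 h exposure. Fixed with 10% TCA (final) at 4 °C, stained with 0.4% SRB, solubilized in 10 mM Tris, A515–564. Growth % = (Ti−Tz)/(C−Tz)×100; GI50 from sigmoidal variable-slope fit; triplicates, ≥2 independent experiments.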

[2] = Cytotoxicity against human 184B5 cells after 48 hrs by SRB assay; type: cell-based; procedure, shortened: as §1
MDA-MB-468 [3] = test: Cytotoxicity against human MDA-MB-468 cells after 48 hrs by SRB assay; type: functional; conditions: MDA-MB-468, 48 h; procedure, shortened: as §1
[4] = Cytotoxicity against human MCF10A cells after 48 hrs by SRB assay; type: cell-based, MCF-10A; procedure, shortened: as §1
MCF7 [5] = test: Cytotoxicity against human MCF7 cells after 48 hrs by SRB assay; type: functional; conditions: MCF7, 48 h; procedure, shortened: as §1
MCF7 [6] = test: Cell cycle arrest in human MCF7 cells assessed as accumulation at G2/M phase at 40 uM after 24 hrs by flow cytometry; type: functional, cell-based
Procedure, shortened: (§2)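 MCF7 or MCF10A cells treated with compound at 20 or 40 µM for 24 h, with DMSO-treated negative control. 2.0 × 10⁶ cells pelleted and fixed in ice-cold 70% ethanol (30 min to overnight, −20 °C), then washed in PBS. Stained 30 min at 37 °C with 100 µg/mL PI, 100 µg/mL RNase A, 0.3% NP-40 and 0.1% sodium citrate. DNA content read by flow cytometry; G0/G1, S and G2/M fractions taken from DNA histograms.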

MCF7 [7] = test: Cell cycle arrest in human MCF7 cells assessed as accumulation at S phase at 20 uM after 24 hrs by flow cytometry (Rvb=17%); type: functional; procedure, shortened: as §2
MCF-10A [8] = test: Cell cycle arrest in human MCF10A cells assessed as accumulation at G2/M phase at 20 uM after 24 hrs by flow cytometry; type: functional, cell-based; procedure, shortened: as §2
MCF7 [9] = test: Cell cycle arrest in human MCF7 cells assessed as accumulation at G2/M phase at 20 uM after 24 hrs by flow cytometry (Rvb=12%); type: functional; procedure, shortened: as §2
MCF-10A [10] = test: Cell cycle arrest in human MCF10A cells assessed as accumulation at S phase at 20 uM after 24 hrs by flow cytometry; type: functional, cell-based; procedure, shortened: as §2
MDA-MB-468 [11] = test: Selectivity ratio of GI50 for human 184B5 cells to GI50 for human MDA-MB-468 cells
Procedure, shortened: (§3)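 Ratio of non-cancer to cancer GI50, each from 48 h SRB growth assays (seven concentrations, sigmoidal variable-slope fit, triplicates in ≥2 independent experiments).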

MDA-MB-231 [12] = test: Selectivity ratio of GI50 for human MCF10A cells to GI50 for human MDA-MB-231 cells; procedure, shortened: as §3

| Compound | GI50 (MDA-MB-231 [1]) [µM] | GI50 at 48 h [2] [µM] | GI50 (MDA-MB-468 [3]) [µM] | GI50 at 48 h [4] [µM] | GI50 (MCF7 [5]) [µM] | Activity (MCF7 [6]) | Activity (MCF7 [7]) | Activity (MCF-10A [8]) | Activity (MCF7 [9]) | Activity (MCF-10A [10]) | RatioGI50 (MDA-MB-468 [11]) | RatioGI50 (MDA-MB-231 [12]) |
| --- | --- | --- | --- | --- | --- | --- | --- | --- | --- | --- | --- | --- |
| CN(C)CN1C(=O)C(=O)c2ccccc21 | 65.6 | 73.7 | 50.1 | 150 | 40.5 |  |  |  |  |  |  |  |
| Cc1ccc2nc(/N=C3\C(=O)N(CN(C)C)c4cccc(Cl)c43)sc2c1 | 10.9 | 5.77 | 28.1 | 7.02 | 20.7 |  |  |  |  |  |  |  |
| O=C1C(=O)N(CN2CCOCC2)c2cccc(Br)c21 | 29.7 | 79.5 | 54 | 82.3 | 65.6 |  |  |  |  |  |  |  |
| Cc1ccc2nc(/N=C3\C(=O)N(CN(C)C)c4cccc(Br)c43)sc2c1 | 49 | 74.8 | 27.4 | 21.8 | 17.9 |  |  |  |  |  |  |  |
| Cc1ccc2nc(/N=C3\C(=O)N(CN4CCOCC4)c4cccc(Cl)c43)sc2c1 | 37.1 | 63.5 | 24 | 62.3 | 21.5 |  |  |  |  |  |  |  |
| Cc1ccc2nc(/N=C3\C(=O)N(CN(c4ccccc4)c4ccccc4)c4cccc(Br)c43)sc2c1 | 75.1 | 70.2 | 82.3 | 67.9 | 30.2 |  |  |  |  |  |  |  |
| CCN(CC)CN1C(=O)C(=O)c2c(Cl)cccc21 | 44.5 | 22.5 | 28.3 | 35 | 34 |  |  |  |  |  |  |  |
| CCN(CC)CN1C(=O)/C(=N\c2nc3ccc(C)cc3s2)c2ccccc21 | 32.7 | 27.5 | 63.5 | 20.4 | 74.8 |  |  |  |  |  |  |  |
| O=C1C(=O)N(CN2CCCCC2)c2cccc(Br)c21 | 30.2 | 85.2 | 35.3 | 66.9 | 31.4 |  |  |  |  |  |  |  |
| O=C1C(=O)N(CN2CCCCC2)c2ccccc21 | 38 | 68 | 24.1 | 41.8 | 41.2 |  |  |  |  |  |  |  |
| Cc1ccc2nc(/N=C3\C(=O)N(CN4CCOCC4)c4cccc(Br)c43)sc2c1 | 94.6 | 29.9 | 24.8 | 33.2 | 12 |  |  |  |  |  |  |  |
| Cc1ccc2nc(/N=C3\C(=O)N(CN(c4ccccc4)c4ccccc4)c4ccccc43)sc2c1 | 34.1 | 27.2 | 17.7 | 34 | 39.1 |  |  |  |  |  |  |  |
| O=C1C(=O)N(CN2CCCCC2)c2cccc(Cl)c21 | 26.5 | 93.7 | 82.8 | 70.7 | 51.2 |  |  |  |  |  |  |  |
| Cc1ccc2nc(/N=C3\C(=O)N(CN4CCCCC4)c4cccc(Br)c43)sc2c1 | 38.2 | 85.2 | 24 | 18.4 | 39.1 |  |  |  |  |  |  |  |
| O=C1C(=O)N(CN(c2ccccc2)c2ccccc2)c2ccccc21 | 24.8 | 33.7 | 21.5 | 73 | 23.7 |  |  |  |  |  |  |  |
| CCN(CC)CCCC(C)Nc1ccnc2cc(Cl)ccc12 (stereo not drawn) [CHLOROQUINE] |  | 76.1 |  | 81.3 |  |  |  |  |  |  |  |  |

| Compound | GI50 (MDA-MB-231 [1]) [µM] | GI50 at 48 h [2] [µM] | GI50 (MDA-MB-468 [3]) [µM] | GI50 at 48 h [4] [µM] | GI50 (MCF7 [5]) [µM] | Activity (MCF7 [6]) | Activity (MCF7 [7]) | Activity (MCF-10A [8]) | Activity (MCF7 [9]) | Activity (MCF-10A [10]) | RatioGI50 (MDA-MB-468 [11]) | RatioGI50 (MDA-MB-231 [12]) |
| --- | --- | --- | --- | --- | --- | --- | --- | --- | --- | --- | --- | --- |
| CCN(CC)CN1C(=O)/C(=N\c2nc3ccc(C)cc3s2)c2c(Cl)cccc21 | 20.4 | 87.8 | 27.3 | 43.9 | 19.2 |  |  |  |  |  |  |  |
| Cc1ccc2nc(/N=C3\C(=O)N(CN4CCCCC4)c4cccc(Cl)c43)sc2c1 | 55.8 | 82.3 | 19.8 | 30.2 | 30.9 |  |  |  |  |  |  |  |
| O=C1C(=O)N(CN2CCOCC2)c2cccc(Cl)c21 | 61.5 | 79.8 | 61.5 | 78.5 | 29.2 |  |  |  |  |  |  |  |
| Cc1ccc2nc(/N=C3\C(=O)N(CN(C)C)c4ccccc43)sc2c1 | 19.2 | 15.6 | 35.5 | 13.4 | 29.2 |  |  |  |  |  |  |  |
| Cc1ccc2nc(/N=C3\C(=O)N(CN4CCOCC4)c4ccccc43)sc2c1 | 19.8 | 30.6 | 17.6 | 38.5 | 14.6 | Active | inactive | inactive | inactive | inactive |  |  |
| CCN(CC)CN1C(=O)C(=O)c2c(Br)cccc21 | 20.2 | 172 | 11.7 | 113 | 20.2 |  | 8% | inactive | 38% | inactive | 14.7 | 5.6 |
| CN(C)CN1C(=O)C(=O)c2c(Br)cccc21 | 93.7 | 77.9 | 49 | 67.8 | 57.6 |  |  |  |  |  |  |  |
| O=C1C(=O)N(CN(c2ccccc2)c2ccccc2)c2cccc(Cl)c21 | 31.4 | 96.8 | 14.3 | 77.2 | 29.7 |  |  |  |  |  |  |  |
| Cc1ccc2nc(/N=C3\C(=O)N(CN(c4ccccc4)c4ccccc4)c4cccc(Cl)c43)sc2c1 | 54 | 67.8 | 85 | 70 | 24.3 |  |  |  |  |  |  |  |
| O=C1C(=O)N(CN2CCOCC2)c2ccccc21 | 57.6 | 78.7 | 28.2 | 72.1 | 52.3 |  |  |  |  |  |  |  |
| CCN(CC)CN1C(=O)C(=O)c2ccccc21 | 60.6 | 41.7 | 35.9 | 73.6 | 44.1 |  |  |  |  |  |  |  |
| Cc1ccc2nc(/N=C3\C(=O)N(CN4CCCCC4)c4ccccc43)sc2c1 | 34.5 | 34.9 | 65.6 | 38.9 | 37.8 |  |  |  |  |  |  |  |
| CN(C)CN1C(=O)C(=O)c2c(Cl)cccc21 | 138 | 130 | 107 | 82.3 | 87.8 |  |  |  |  |  |  |  |
| O=C1C(=O)N(CN(c2ccccc2)c2ccccc2)c2cccc(Br)c21 | 51.1 | 98.5 | 63.2 | 85.8 | 110 |  |  |  |  |  |  |  |
| CCN(CC)CN1C(=O)/C(=N\c2nc3ccc(C)cc3s2)c2c(Br)cccc21 | 28.7 | 34.3 | 43.1 | 16.1 | 30.2 |  |  |  |  |  |  |  |
